The record followed here is ChEMBL document CHEMBL1134466 (J Med Chem, 2001).

The test system of data set [1] is Mus musculus. Description: (§1) Toxicity to bone marrow granulocyte/macrophage progenitors per femur at a dose of 150 mg/kg (ip). Type of data set: organism-based. Also on record: dose 150 mg/kg. To be noted: in vivo. A digest of the protocol:
(§2)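 Male B6D2F1 mice (5/group) given drug or vehicle ip, single dose or daily ×5. Femoral marrow harvested 24 h after the last dose and plated at 2 × 10^4 viable nucleated cells/mL in methylcellulose (0.8%) medium with 20% FBS and 10% pokeweed mitogen-stimulated spleen-conditioned medium. Cultured 7 days at 37 °C, 5% CO2; colonies >50 cells counted. Mean colonies given as % of control per femur, mean ± SEM.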

The test system of data set [2] is Mus musculus. Description: (§3) Toxicity to bone marrow granulocyte/macrophage progenitors per femur at a dose of 200 mg/kg (ip). It is filed as organism-based. Also on record: dose 200 mg/kg. To be noted: in vivo. A digest of the protocol: as §2
For data set [3], the system named is Mus musculus. Description: Antitumor activity in MX-1 Xenograft Model at a dose of 25 mg/kg (ip) measured as percent growth inhibition. Type of data set: functional. Particulars: read-out: GI. A digest of the protocol: (§4)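 Nude mice implanted sc by trocar in right foreflank with 1-2 mm3 MX-1 fragments. At ca. 5 × 5 mm (~10 days), pair-matched into groups of 10. Dosed ip days 1-5 in 0.2 mL 1:2:7 Cremophor:ethanol:saline. Weights and caliper measurements taken twice weekly; weight change on day 8. GI = 100% × (1 − tumor weight treated/control). Partial shrinkage = final tumor weight below day-1 weight; complete = tumor gone.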

Data set [4] deals with Mus musculus. Description: Antitumor activity against B16 murine melanoma at a dose of 50 mg/kg (ip) measured as 60-day survivors (% LTS). Type of data set: functional. A digest of the protocol:
(§5)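 Female B6D2F1 mice given 0.2 mL fresh B16 tumor brei ip (day 0), from sc-grown B16 in the same strain. Randomized 10/group and dosed ip on days 1-5 in 0.2 mL 1:2:7 Cremophor:ethanol:saline, freshly made. Mice monitored daily and weighed twice weekly; weight change taken on day 8. T/C = 100% × MST treated/control. 60-day survivors counted as long-term and excluded from MST.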

The test system of data set [5] is Mus musculus. Description: Antitumor activity against B16 murine melanoma at a dose of 7.5 mg/kg (ip) measured as 60-day survivors (% LTS). It is filed as functional. A digest of the protocol: as §5
Data set [6] deals with Mus musculus. Description: Antitumor activity against B16 murine melanoma at a dose of 50 mg/kg (ip) measured as percent weight change on day 8. It is filed as functional. A digest of the protocol: as §5
For data set [7], the system named is Mus musculus. Description: Antitumor activity against B16 murine melanoma at a dose of 7.5 mg/kg (ip) measured as percent weight change on day 8. It is filed as functional. A digest of the protocol:
as §5

The subject of data set [8] is Mus musculus. Description: Antitumor activity against B16 murine melanoma at a dose of 50 mg/kg (ip) measured as increased life span (% T/C). It is filed as functional. A digest of the protocol:
as §5

Data set [9] deals with Mus musculus. Description: Antitumor activity against B16 murine melanoma at a dose of 7.5 mg/kg (ip) measured as increased life span (% T/C). Type of data set: functional. In outline:
as §5

Data set [10] relates to Mus musculus. Description: Antitumor activity in MX-1 Xenograft Model at a dose of 50 mg/kg (ip) measured as percent weight change on day 8. It is filed as functional. In outline: as §4
Data set [11] deals with Mus musculus. Description: Antitumor activity in MX-1 Xenograft Model at a dose of 25 mg/kg (ip) measured as number of mice with partial tumor regression. Type of data set: functional. A digest of the protocol:
as §4

For data set [12], the system named is Mus musculus. Description: Antitumor activity in MX-1 Xenograft Model at a dose of 25 mg/kg (ip) measured as number of mice with complete tumor regression. Type of data set: functional. A digest of the protocol:
as §4

Data set [13] has as its system Mus musculus. Description: Toxicity to bone marrow granulocyte/macrophage progenitors per femur at a dose of 100 mg/kg (ip). It is filed as functional. In outline: as §2
Data set [14] has as its system Mus musculus. The data set is described as §1. It is filed as functional. In outline:
as §2

The test system of data set [15] is Mus musculus. Description: Toxicity to bone marrow granulocyte/macrophage progenitors per femur at a dose of 50 mg/kg (ip). Type of data set: functional. In outline:
as §2

The subject of data set [16] is Mus musculus. Description: Antitumor activity in MX-1 Xenograft Model at a dose of 50 mg/kg (ip) measured as percent growth inhibition. Type of data set: functional. Particulars: read-out: GI. In outline: as §4
The test system of data set [17] is Mus musculus. Description: Antitumor activity in MX-1 Xenograft Model at a dose of 50 mg/kg (ip) measured as number of mice with partial tumor regression. Type of data set: functional. A digest of the protocol: as §4
Data set [18] has as its system Mus musculus. Description: Antitumor activity in MX-1 Xenograft Model at a dose of 50 mg/kg (ip) measured as number of mice with complete tumor regression. Type of data set: functional. In outline: as §4
Data set [19] deals with Mus musculus. Description: Antitumor activity against B16 murine melanoma at a dose of 5 mg/kg (ip) measured as 60-day survivors (% LTS). Type of data set: functional. In outline: as §5
For data set [20], the system named is Mus musculus. Description: Antitumor activity against B16 murine melanoma at a dose of 5 mg/kg (ip) measured as increased life span (% T/C). Type of data set: functional. A digest of the protocol:
as §5

For data set [21], the system named is Mus musculus. The data set is described as §3. It is filed as functional. A digest of the protocol:
as §2

Data set [22] concerns Mus musculus. Description: Antitumor activity against B16 murine melanoma at a dose of 100 mg/kg (ip) measured as 60-day survivors (% LTS). It is filed as functional. A digest of the protocol: as §5
In data set [23] the test system is Mus musculus. Description: Antitumor activity against B16 murine melanoma at a dose of 100 mg/kg (ip) measured as percent weight change on day 8. Type of data set: functional. A digest of the protocol: as §5
For data set [24], the system named is Mus musculus. Description: Antitumor activity against B16 murine melanoma at a dose of 100 mg/kg (ip) measured as increased life span (% T/C). It is filed as functional. A digest of the protocol: as §5

Each structure is given as a SMILES string.

As usually defined, the T/C is the ratio of treated to control. In the case of `O=[N+]([O-])c1ccc(COP(=O)(N(CCCl)CCCl)N(CCCl)CCCl)s1`, the results for the Control in [1] and in data set [2] were 106% and 81%, respectively. For the same compound, the inhibition in vivo at 25 mg/kg in data set [3] was over 99%. Besides, the LTS in data set [4] came to 0%; in data set [5] it was 20%. The Weight change in [6] came out at 8%; in data set [7], 10%; in data set [10], 1%. Also, the T/C in data set [8] is recorded as 166%; in data set [9], 248%. For the same compound, in [11], the No. partial was 10. Moreover, the No. total in [12] is listed as 0.
With `O=[N+]([O-])c1ccc(COP(=O)(N(CCBr)CCBr)N(CCBr)CCBr)o1`, the values for the Control in data set [13], in data set [14] and in data set [15] were 32%, 23% and 102%, respectively. Further, the inhibition in vivo at 50 mg/kg in data set [16] was over 99%. The same compound registered an LTS in [4] of 0%. For the same compound, the Weight change in [6] and in data set [10] was 11% in each case. Also, the T/C in data set [8] was found to be 202%. The No. partial in data set [17] amounted to 6. The compound also had a No. total in [18] of 4.
Regarding `O=[N+]([O-])c1ccc(COP(=O)(N(CCBr)CCBr)N(CCBr)CCBr)s1`, the Control in data set [13] was determined as 64%; in data set [15], 93%. In data set [19], this compound showed an LTS of 0%. In addition, in [6], the Weight change is 10%. In [20], this compound yielded a T/C of 185%.
Regarding `O=[N+]([O-])c1ccc(COP(=O)(N(CCCl)CCCl)N(CCCl)CCCl)o1`, the Control in data set [13] came out at 100%; in data set [14], 104%; in [21], 26%. The inhibition in vivo at 50 mg/kg in data set [16] came out at 99%. Besides, the LTS in data set [22] is recorded as 10%. Further, the Weight change in [23] stood at 6%; in [10] it was 2%. Besides, in data set [24], the T/C was 172%. The same compound came in with a No. partial in [17] of 7. Besides, in data set [18], the No. total is recorded as 0.
